How the values were obtained:
[1] = Oral bioavailability in Sprague-Dawley rat at 1.3 mg/kg, iv or 3.4 mg/kg, po; assay type: ADME, organism-based; conditions: in vivo
Summary of the method: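 Single intravenous or oral doses given to Sprague-Dawley rats. Values are reported as means: Cmax (ng/mL), half-life (min), plasma clearance (mL/min/kg), steady-state volume of distribution (L/kg) and oral bioavailability F (%).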

[2] = Oral bioavailability in Beagle dog at 0.8 mg/kg, iv or 4.0 mg/kg, po; assay type: ADME, organism-based, Canis lupus familiaris; conditions: in vivo
Summary of the method: (§1)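 Single-dose study, with separate intravenous and oral administrations at the listed mg/kg. Plasma concentrations were followed over time, and mean values were derived for Cmax, T1/2, clearance (mL/min/kg), Vdss (L/kg) and oral bioavailability (%).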

[3] = Oral bioavailability in cynomolgus monkey at 0.8 mg/kg, iv or 4.0 mg/kg, po; assay type: ADME, organism-based, Macaca fascicularis; conditions: in vivo; summary of the method: as §1
[4] = Volume of distribution in cynomolgus monkey at 0.8 mg/kg, iv or 4.0 mg/kg, po; assay type: ADME, organism-based, Macaca fascicularis; conditions: in vivo, read-out: Vdss; summary of the method: as §1
[5] = target: T1, Nuclear receptor subfamily 1 group I member 2 (Homo sapiens, UniProt O75469); experiment: Effect on PXR activity
T1 sequence (O75469 whole entry): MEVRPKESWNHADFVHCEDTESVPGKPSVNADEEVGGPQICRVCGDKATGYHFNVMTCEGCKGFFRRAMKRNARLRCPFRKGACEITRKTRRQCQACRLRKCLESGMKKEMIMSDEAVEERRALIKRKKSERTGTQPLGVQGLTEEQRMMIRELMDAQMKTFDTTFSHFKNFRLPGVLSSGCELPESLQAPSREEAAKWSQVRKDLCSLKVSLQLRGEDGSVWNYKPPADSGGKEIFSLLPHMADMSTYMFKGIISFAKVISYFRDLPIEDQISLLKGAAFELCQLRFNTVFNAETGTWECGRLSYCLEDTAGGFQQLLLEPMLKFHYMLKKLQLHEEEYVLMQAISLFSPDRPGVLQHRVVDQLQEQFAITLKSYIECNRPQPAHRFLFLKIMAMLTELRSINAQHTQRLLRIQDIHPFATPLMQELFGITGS

[6] = target: RNA-directed RNA polymerase (Hepacivirus hominis, UniProt O39930); experiment: Inhibitory activity against HCV 1b NS5B RNA polymerase; parameters: species or system Hepatitis C virus subtype 1b
Summary of the method: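 Scintillation proximity polymerase assay with HCV NS5B (genotype 1b, J4 strain, Δ21 construct) at 50 or 10 nM. The reaction used [α-33P]GTP and GTP with 5′-biotinylated oligo(rG13)/poly(rC) in 20 mM Tris-Cl pH 7.5 containing MgCl2, KCl, DTT and 0.05% BSA. It ran 2 h at 25 °C, was stopped with an equal volume of 100 mM EDTA, then captured on streptavidin FlashPlates and counted; n = 4.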

Genome polyprotein = Genome polyprotein (GB virus-B, UniProt Q69422); experiment: Inhibitory activity against virus GBV-B polymerase
Sequence of Genome polyprotein (Q69422 2275-2864 limits assumed): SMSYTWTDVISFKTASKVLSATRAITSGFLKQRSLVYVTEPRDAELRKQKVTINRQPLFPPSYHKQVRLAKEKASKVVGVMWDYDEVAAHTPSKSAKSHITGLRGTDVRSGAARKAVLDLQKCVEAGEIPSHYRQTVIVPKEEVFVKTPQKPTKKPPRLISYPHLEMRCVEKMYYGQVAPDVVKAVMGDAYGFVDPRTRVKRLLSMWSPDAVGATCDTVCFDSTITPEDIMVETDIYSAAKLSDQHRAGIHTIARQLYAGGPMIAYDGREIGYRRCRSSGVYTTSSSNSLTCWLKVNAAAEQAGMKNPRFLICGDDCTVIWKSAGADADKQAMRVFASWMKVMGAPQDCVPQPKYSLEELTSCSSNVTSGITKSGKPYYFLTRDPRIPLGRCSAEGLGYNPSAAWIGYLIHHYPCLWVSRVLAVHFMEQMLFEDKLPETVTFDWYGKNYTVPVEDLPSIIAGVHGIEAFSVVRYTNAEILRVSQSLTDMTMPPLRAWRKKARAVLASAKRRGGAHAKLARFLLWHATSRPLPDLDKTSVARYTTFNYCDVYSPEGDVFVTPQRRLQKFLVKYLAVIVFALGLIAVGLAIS

Sequence of RNA-directed RNA polymerase (O39930 whole entry): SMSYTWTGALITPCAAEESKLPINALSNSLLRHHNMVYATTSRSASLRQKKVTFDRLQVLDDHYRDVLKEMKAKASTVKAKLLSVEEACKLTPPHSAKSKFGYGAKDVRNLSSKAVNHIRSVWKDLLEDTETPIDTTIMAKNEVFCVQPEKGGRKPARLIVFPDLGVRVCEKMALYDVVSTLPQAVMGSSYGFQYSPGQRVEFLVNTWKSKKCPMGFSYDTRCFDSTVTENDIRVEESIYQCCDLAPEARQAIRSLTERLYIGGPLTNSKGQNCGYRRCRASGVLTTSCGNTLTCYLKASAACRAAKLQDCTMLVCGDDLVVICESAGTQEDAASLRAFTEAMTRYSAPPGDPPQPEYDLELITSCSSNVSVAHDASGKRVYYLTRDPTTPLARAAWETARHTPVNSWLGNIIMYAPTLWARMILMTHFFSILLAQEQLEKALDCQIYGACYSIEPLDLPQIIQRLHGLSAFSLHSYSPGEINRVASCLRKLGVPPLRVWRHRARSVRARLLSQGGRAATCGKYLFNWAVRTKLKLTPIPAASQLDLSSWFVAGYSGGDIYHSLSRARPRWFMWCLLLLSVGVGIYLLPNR

SMILES: O=c1c(C2=Nc3ccccc3S(=O)(=O)N2)c(O)c2cc(F)ccc2n1CCC1CC1
- bioavailability [1]: 44%
- bioavailability [2]: > 35%
- bioavailability [3]: > 53%
- Vd [4]: 0.11 L/kg
- EC50 [5]: 5.3 µM
- IC50 [6]: 0.01 µM
- IC50 (Genome polyprotein): > 50 µM

Reference: ChEMBL document CHEMBL1148625, “3-(1,1-dioxo-2H-(1,2,4)-benzothiadiazin-3-yl)-4-hydroxy-2(1H)-quinolinones, potent inhibitors of hepatitis C virus RNA-dependent RNA polymerase” (J Med Chem, 2006)
